The values below come from paper PMC2825117 (Journal of Medicinal Chemistry, 2010).

The target in assay [1] is PHD2 (Homo sapiens, UniProt Q9GZT9). In words: PHD2 biochemical activity assay. The settings on record: hydroxylation of CODD peptide substrate, MALDI-TOF MS.
Assay [2] addresses FIH (Homo sapiens, UniProt Q9NWT6). As to the kind of experiment: FIH MALDI-TOF hydroxylation assay. It is filed as biochemical.
The target in assay [3] is T1, JMJD2E (Homo sapiens, UniProt B2RXH2).
T1 sequence (B2RXH2 1-337): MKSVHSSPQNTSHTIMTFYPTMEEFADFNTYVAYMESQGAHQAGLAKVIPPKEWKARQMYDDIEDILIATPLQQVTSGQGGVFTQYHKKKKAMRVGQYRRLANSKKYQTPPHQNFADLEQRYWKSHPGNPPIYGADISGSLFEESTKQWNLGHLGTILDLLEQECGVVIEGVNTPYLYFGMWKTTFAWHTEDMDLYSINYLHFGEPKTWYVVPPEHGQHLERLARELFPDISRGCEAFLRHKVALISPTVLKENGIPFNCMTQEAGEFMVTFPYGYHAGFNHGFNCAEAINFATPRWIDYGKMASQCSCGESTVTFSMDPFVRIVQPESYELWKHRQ
As to the kind of experiment: MALDI-TOF MS based demethylation assay, JMJD2E. It is filed as biochemical. The method in brief: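 Enzyme: human JMJD2E catalytic domain (residues 1-337), expressed in E. coli as N-terminal His6-tagged protein and purified by Ni-affinity chromatography. Quenched reaction mixtures are mixed with α-cyano-4-hydroxycinnamic acid matrix and analysed by MALDI-TOF MS. Percentage demethylation comes from the relative intensities of the peptide methylation states. IC50 is derived from how percentage demethylation varies across inhibitor concentrations.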

The target in assay [4] is T2, JMJD2A (Homo sapiens, UniProt O75164).
T2 sequence (O75164 1-1064): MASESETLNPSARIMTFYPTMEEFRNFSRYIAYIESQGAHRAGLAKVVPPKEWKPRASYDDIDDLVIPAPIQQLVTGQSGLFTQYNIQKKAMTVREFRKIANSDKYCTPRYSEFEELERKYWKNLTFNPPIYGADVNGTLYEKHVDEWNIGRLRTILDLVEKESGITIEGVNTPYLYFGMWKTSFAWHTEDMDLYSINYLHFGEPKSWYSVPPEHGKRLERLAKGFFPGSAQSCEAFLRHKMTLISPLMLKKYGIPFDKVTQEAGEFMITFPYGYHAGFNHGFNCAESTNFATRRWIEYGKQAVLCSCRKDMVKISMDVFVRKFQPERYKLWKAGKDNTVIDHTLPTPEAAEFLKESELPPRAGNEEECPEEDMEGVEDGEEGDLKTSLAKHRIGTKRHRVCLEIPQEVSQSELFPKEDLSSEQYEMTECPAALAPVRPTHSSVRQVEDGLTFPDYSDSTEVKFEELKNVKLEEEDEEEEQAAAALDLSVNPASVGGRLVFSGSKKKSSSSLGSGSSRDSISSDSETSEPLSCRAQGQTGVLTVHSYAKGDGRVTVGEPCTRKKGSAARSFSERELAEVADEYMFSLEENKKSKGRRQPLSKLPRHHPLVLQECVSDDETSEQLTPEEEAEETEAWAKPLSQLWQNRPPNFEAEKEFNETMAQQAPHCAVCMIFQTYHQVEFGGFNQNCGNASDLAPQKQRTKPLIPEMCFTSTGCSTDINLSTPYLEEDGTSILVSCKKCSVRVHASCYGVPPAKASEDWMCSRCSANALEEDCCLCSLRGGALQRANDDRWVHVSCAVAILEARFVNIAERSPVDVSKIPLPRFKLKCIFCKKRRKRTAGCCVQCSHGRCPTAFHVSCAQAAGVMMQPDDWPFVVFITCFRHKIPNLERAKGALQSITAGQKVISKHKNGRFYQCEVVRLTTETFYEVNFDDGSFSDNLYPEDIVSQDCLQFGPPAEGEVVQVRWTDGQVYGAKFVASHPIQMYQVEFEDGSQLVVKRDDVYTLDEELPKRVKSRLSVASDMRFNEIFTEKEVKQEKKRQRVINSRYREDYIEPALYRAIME
As to the kind of experiment: MALDI-TOF MS based demethylation assay, JMJD2A. Format: biochemical.

Sequence of FIH (Q9NWT6 whole entry): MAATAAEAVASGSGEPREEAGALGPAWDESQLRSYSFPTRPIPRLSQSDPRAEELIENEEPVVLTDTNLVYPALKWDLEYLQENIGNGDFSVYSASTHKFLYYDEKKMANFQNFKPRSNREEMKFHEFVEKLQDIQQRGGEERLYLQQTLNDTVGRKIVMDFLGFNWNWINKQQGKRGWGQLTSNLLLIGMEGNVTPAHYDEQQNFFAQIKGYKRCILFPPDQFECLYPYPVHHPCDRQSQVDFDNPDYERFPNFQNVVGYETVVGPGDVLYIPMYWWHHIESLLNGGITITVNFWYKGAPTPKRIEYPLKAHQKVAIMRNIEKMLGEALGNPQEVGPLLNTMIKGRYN
Sequence of PHD2 (Q9GZT9 whole entry): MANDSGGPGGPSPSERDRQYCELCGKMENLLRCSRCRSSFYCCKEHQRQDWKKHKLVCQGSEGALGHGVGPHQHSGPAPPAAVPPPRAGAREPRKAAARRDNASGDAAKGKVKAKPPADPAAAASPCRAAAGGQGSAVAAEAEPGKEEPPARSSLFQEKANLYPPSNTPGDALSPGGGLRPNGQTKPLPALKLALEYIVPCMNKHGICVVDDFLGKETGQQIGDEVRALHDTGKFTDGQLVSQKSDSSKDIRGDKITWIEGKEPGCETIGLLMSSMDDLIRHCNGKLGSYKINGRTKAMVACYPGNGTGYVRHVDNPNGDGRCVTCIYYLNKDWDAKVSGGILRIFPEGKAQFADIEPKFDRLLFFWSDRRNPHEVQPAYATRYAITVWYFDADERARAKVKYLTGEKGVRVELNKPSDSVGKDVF

For `O=C(O)CNC(=O)C(=O)O` [1a, N-oxalylglycine, reference compound], the “inhibitory activity toward PHD2 (in words)” value in assay [1] is listed as “potent inhibitor of PHD2”.
What is called IC50 is the concentration needed to halve the response being measured. A high value points to a need for much substance. `CC(C)(C)c1ccc(S(=O)(=O)Oc2ccc(C[C@@H](NC(=O)C(=O)O)C(=O)O)cc2)cc1` [7c] displayed an IC50 in assay [2] of 37.2 µM. Further, the “selectivity of inhibition (JMJD2E) with regard to FIH” value in assay [2] (comparison of JMJD2E FDH IC50 and FIH MALDI-TOF IC50) is recorded as “relatively low”. In assay [1], the “inhibitory activity toward PHD2 (in words)” value was “No inhibitory activity”.
Consider `O=C(O)C(=O)N[C@H](Cc1ccc(OS(=O)(=O)c2ccccc2)cc1)C(=O)O` [7d], for which the IC50 was determined as 43 µM in assay [3] and 17 µM in assay [4].
Turning to `O=C(O)C(=O)N[C@H](Cc1ccc(OS(=O)(=O)c2ccc(F)cc2)cc1)C(=O)O` [7e], the “inhibitory activity toward PHD2 (in words)” value in assay [1] is listed as “No inhibitory activity”.
For the compound `O=C(O)C(=O)N[C@H](Cc1ccc(OS(=O)(=O)c2ccc(Br)cc2)cc1)C(=O)O` [7f], the midpoint of inhibition in assay [2], the IC50, lay at 60.2 µM. In addition, the “inhibitory activity toward PHD2 (in words)” value in assay [1] is recorded as “No inhibitory activity”.
For the compound `O=C(O)C(=O)N[C@H](Cc1ccc(OCc2ccccc2[N+](=O)[O-])cc1)C(=O)O` [10k], the midpoint of inhibition in assay [3], the IC50, lay at 47 µM. This lies in the double-digit micromolar range.
